Shown are actives, neighbours in structure and some others; about 2.5% of the full set was active somewhere.
UHRF1 binding – UHRF1 methyl-DNA binding inhibition; Q96T88; UHRF1 binding to methylated oligo, TR-FRET; inhibition, % at 4.4 µM; 370,000 compounds, 0.75% hits; in the data active = inhibition above about 21%;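 note: UHRF1 SRA domain binding a hemimethylated CpG hairpin DNA probe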
Rin1 Abl inh – inhibitors of human Rin1-Abl protein interaction; TR-FRET Rin1/Abl binding, biochemical; inhibition, % at 7.35 µM; 360,000 compounds, 0.4% hits; AID 588664; in the data active = inhibition above about 5%, passing the limit was not always enough
B2AR ag – activates human beta-2 adrenergic receptor causing internalization; P07550; Am2.2-beta2AR cells, FAP receptor internalization, flow cytometry; response, % (concentration not given with the values); 340,000 compounds, 0.43% hits;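 active = response above a set limit, near 3 SD of response in nonfluorescent compounds, cut at about 42% in these data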
MBD2 DNA inh – inhibitors of human MBD2 binding to methylated oligonucleotide; AID 686964; 370,000 compounds, 0.31% hits; Q9UBB5; inhibition, % at 4.4 µM; TR-FRET; in the data active = inhibition above about 13%
Target sequence (Q9UBB5 whole entry, looked up): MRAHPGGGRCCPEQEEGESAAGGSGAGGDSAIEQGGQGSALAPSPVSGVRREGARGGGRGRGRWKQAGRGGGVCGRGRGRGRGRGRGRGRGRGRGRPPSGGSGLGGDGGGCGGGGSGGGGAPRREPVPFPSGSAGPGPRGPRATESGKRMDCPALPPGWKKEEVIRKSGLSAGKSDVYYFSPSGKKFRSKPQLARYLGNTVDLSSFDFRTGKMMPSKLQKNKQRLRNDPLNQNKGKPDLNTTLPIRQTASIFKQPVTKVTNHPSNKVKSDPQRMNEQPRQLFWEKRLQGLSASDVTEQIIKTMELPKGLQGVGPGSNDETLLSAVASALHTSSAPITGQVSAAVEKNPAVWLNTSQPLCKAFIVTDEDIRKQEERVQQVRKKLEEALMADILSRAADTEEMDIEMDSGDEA
ABHD5 PLIN5 PPI – inhibitors of human ABHD5-perilipin-5 interaction; 360,000 compounds, 0.78% hits; Q00G26+Q8WTS1; Split G. princeps luciferase complementation, luminescence, 4 h; inhibition, % at 4 µM;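 active = inhibition above the mean inhibition across every tested compound plus 3 SD, cut at about 22% in these data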
Arr AP2 block – inhibitors of human beta-arrestin and AP2 interaction; FITC-arrestin peptide / GST-AP2 beads, flow cytometry; AP2 beta2 appendage carries R879A mutation; inhibition, % at 10 µM; 340,000 compounds, 0.31% hits; AID 504490;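 active = inhibition above a set limit, near 3 SD of compounds lacking own fluorescence, cut at about 54% in these data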
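Assay system: GST-AP2 R879A bound to glutathione beads, E. coli-expressed; Medium: PBS with 0.05% Tween 20 and 0.1% BSA; Also added: fluorescein-tagged arrestin peptide at 50 nM final; Timing: 12 min plus 1 h, RT; Measured by: flow cytometry, FL1 (488/535 nm); Evaluation: percent drop in bead-associated FITC signal.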
Hits are given with their value.

How did Cn1c(=O)n(Cc2ccc(Br)cc2)c2ccccc21 do in these assays?
UHRF1 binding: 23; Rin1 Abl inh: inactive; B2AR ag: inactive; MBD2 DNA inh: inactive; ABHD5 PLIN5 PPI: inactive; Arr AP2 block: inactive

How did COC(=O)[C@]12C[C@H](CC(=O)NCC3CCCCC3)C(=O)N(Cc3ccc4c(c3)OCO4)C1=C[C@H](C(C)(C)C)O[C@@H]2C do in these assays?
UHRF1 binding: 23; MBD2 DNA inh: inactive

How did Cc1nn(-c2ccccc2)c2sc(C(=O)NC3CCCC3)cc12 do in these assays?
UHRF1 binding: inactive; MBD2 DNA inh: inactive

Results for Nc1cccc([N+](=O)[O-])c1 ?
UHRF1 binding: inactive; Rin1 Abl inh: inactive; B2AR ag: inactive; MBD2 DNA inh: inactive; ABHD5 PLIN5 PPI: inactive; Arr AP2 block: inactive

How did CCCCn1c(N)c(N(CCOC)C(=O)c2ccc(Br)o2)c(=O)[nH]c1=O do in these assays?
UHRF1 binding: inactive; Rin1 Abl inh: inactive; B2AR ag: inactive; MBD2 DNA inh: inactive; ABHD5 PLIN5 PPI: inactive; Arr AP2 block: inactive

Results for CC(=O)Nc1sc2c(c1-c1nc3ccccc3s1)CCOC2 ?
UHRF1 binding: inactive; MBD2 DNA inh: inactive

How did CN(C)c1nc(=NCc2cccs2)ss1 do in these assays?
UHRF1 binding: inactive; Rin1 Abl inh: inactive; B2AR ag: inactive; MBD2 DNA inh: inactive; ABHD5 PLIN5 PPI: 77.8; Arr AP2 block: inactive

What do the screens show for `CC1CCN(C(=O)c2ccc(S(=O)(=O)N3CCCC3)cc2)CC1`?
UHRF1 binding: 41; Rin1 Abl inh: inactive; B2AR ag: inactive; MBD2 DNA inh: inactive; ABHD5 PLIN5 PPI: inactive; Arr AP2 block: inactive

How did Cc1n[nH]c(C)c1CCC(=O)N/N=C/C=C/c1ccccc1 do in these assays?
UHRF1 binding: 87.7; Rin1 Abl inh: inactive; B2AR ag: inactive; MBD2 DNA inh: inactive; ABHD5 PLIN5 PPI: inactive; Arr AP2 block: inactive

How did COc1ccc(CNCCC(c2ccc(OC(C)C)cc2)C(C)C)cc1OC (centres undefined) do in these assays?
UHRF1 binding: inactive; Rin1 Abl inh: inactive; B2AR ag: inactive; MBD2 DNA inh: inactive; ABHD5 PLIN5 PPI: inactive; Arr AP2 block: inactive

How did CC(C)N(Cc1cn(Cc2ccccc2)nn1)S(=O)(=O)c1ccc(F)cc1Br do in these assays?
UHRF1 binding: inactive; MBD2 DNA inh: inactive

How did C[C@H](O)[C@@H]1CN2CCc3ccc(N4CCOCC4)cc3[C@@H]2C[C@@H]1N(C)C(=O)c1ccco1 do in these assays?
UHRF1 binding: inactive; MBD2 DNA inh: inactive

How did O=C(O)/C(=C\c1ccco1)NC(=O)c1cccc2ccccc12 do in these assays?
UHRF1 binding: 21.5; Rin1 Abl inh: inactive; B2AR ag: inactive; MBD2 DNA inh: inactive; ABHD5 PLIN5 PPI: inactive; Arr AP2 block: inactive

How did COc1ccc2[nH]c(=O)c(CN(Cc3ccco3)Cc3nnnn3Cc3ccccc3)cc2c1 do in these assays?
UHRF1 binding: inactive; Rin1 Abl inh: inactive; B2AR ag: inactive; MBD2 DNA inh: inactive; ABHD5 PLIN5 PPI: inactive; Arr AP2 block: inactive

Results for CC[N+](CC)(CC)CCOc1ccc(/C=C/c2ccccc2)cc1 ?
UHRF1 binding: inactive; Rin1 Abl inh: inactive; B2AR ag: inactive; MBD2 DNA inh: inactive; ABHD5 PLIN5 PPI: inactive; Arr AP2 block: inactive

How did CCOc1ccc(-n2c(SCC(=O)Nc3ccc(S(=O)(=O)Nc4cc(C)nc(C)n4)cc3)nnc2-c2ccc(OC)cc2)cc1 do in these assays?
UHRF1 binding: inactive; MBD2 DNA inh: inactive

How did CCCCCCOc1ccc(N2C(=O)CC(N3CCC(C(=O)OCC)CC3)C2=O)cc1 (centres undefined) do in these assays?
UHRF1 binding: 43; Rin1 Abl inh: inactive; B2AR ag: inactive; MBD2 DNA inh: inactive; ABHD5 PLIN5 PPI: inactive; Arr AP2 block: inactive

Results for O=C1CC(c2ccccc2)CC(O)=C1C=NC1CCCC1 (centres undefined) ?
UHRF1 binding: 48.1; Rin1 Abl inh: inactive; B2AR ag: inactive; MBD2 DNA inh: inactive; ABHD5 PLIN5 PPI: inactive; Arr AP2 block: inactive

How did O=C(/C(=N/N=C/c1ccc(O)c(O)c1O)c1ccccc1)c1ccccc1 do in these assays?
UHRF1 binding: inactive; Rin1 Abl inh: 12.3; B2AR ag: inactive; MBD2 DNA inh: inactive; ABHD5 PLIN5 PPI: inactive; Arr AP2 block: inactive

How did CC1(C)Cc2c(ccc3ccccc23)C(=O)N1 do in these assays?
UHRF1 binding: inactive; Rin1 Abl inh: inactive; B2AR ag: inactive; MBD2 DNA inh: inactive; ABHD5 PLIN5 PPI: inactive; Arr AP2 block: inactive

What do the screens show for `C#CC(=O)N(c1cccc(OC)c1)C(C(=O)NC1CCCC1)c1cccs1` (centres undefined)?
UHRF1 binding: inactive; Rin1 Abl inh: inactive; B2AR ag: inactive; MBD2 DNA inh: inactive; ABHD5 PLIN5 PPI: 23; Arr AP2 block: inactive

How did CC1=CC(C)(C)N2C(=O)C3(C(C#N)=C(N)OC4=C3C(=O)CC(C)(C)C4)c3cccc1c32 (centres undefined) do in these assays?
UHRF1 binding: 20.8; MBD2 DNA inh: inactive

Results for COc1ccc(C2/C=C\CN(C(=O)Nc3ccccc3)CC(=O)N2Cc2ccc(F)cc2)cc1 (centres undefined) ?
UHRF1 binding: inactive; Rin1 Abl inh: inactive; B2AR ag: inactive; MBD2 DNA inh: inactive; ABHD5 PLIN5 PPI: inactive; Arr AP2 block: inactive

How did Cn1c(CSc2nc3ccccc3n2C)nc2ccccc21 do in these assays?
UHRF1 binding: inactive; Rin1 Abl inh: inactive; B2AR ag: inactive; MBD2 DNA inh: inactive; ABHD5 PLIN5 PPI: inactive; Arr AP2 block: inactive

What do the screens show for `Cc1ccc(NC(=O)CC2SC3=NCCN3C2=O)cc1` (centres undefined)?
UHRF1 binding: inactive; Rin1 Abl inh: inactive; B2AR ag: inactive; MBD2 DNA inh: inactive; ABHD5 PLIN5 PPI: 22.9; Arr AP2 block: inactive

What do the screens show for `COC(=O)C1=C(C)N(Cc2ccc(Cl)cc2)C(=S)NC1c1ccc(OC)cc1` (centres undefined)?
UHRF1 binding: inactive; MBD2 DNA inh: inactive

How did COc1ccc(CCNC(=O)COC(=O)Cn2cnc3ccccc32)cc1OC do in these assays?
UHRF1 binding: inactive; Rin1 Abl inh: inactive; B2AR ag: inactive; MBD2 DNA inh: inactive; ABHD5 PLIN5 PPI: inactive; Arr AP2 block: inactive

What do the screens show for `COc1ccccc1CNc1ccc([N+](=O)[O-])cc1C`?
UHRF1 binding: 48; Rin1 Abl inh: inactive; B2AR ag: inactive; MBD2 DNA inh: inactive; ABHD5 PLIN5 PPI: inactive; Arr AP2 block: inactive

Results for CCCCN1CC(=O)N2[C@H](C[C@@]3(n4ccc5ccccc54)c4ccccc4N(S(=O)(=O)c4ccccc4)[C@@H]23)C1=O ?
UHRF1 binding: inactive; MBD2 DNA inh: inactive

How did O=C(O)c1cnn2c(-c3ccccc3)ccnc12 do in these assays?
UHRF1 binding: inactive; Rin1 Abl inh: inactive; B2AR ag: inactive; MBD2 DNA inh: inactive; ABHD5 PLIN5 PPI: inactive; Arr AP2 block: inactive

Results for O=C(NCCc1ccccc1)OCc1cn(Cc2c(F)cccc2F)nn1 ?
UHRF1 binding: inactive; MBD2 DNA inh: inactive

Bioassay records as filed in PubChem BioAssay.
